ChEMBL document CHEMBL1132299, “Phosphinic pseudo-tripeptides as potent inhibitors of matrix metalloproteinases: a structure-activity study” (J Med Chem, 1999)

Legend:
[1] = molecular target: Matrix metalloproteinase-14 (Homo sapiens, UniProt P50281); experiment: Binding affinity against matrix metalloprotease-14 MTI-MMP.
Method in brief: (§1)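 Catalytic domains of human MMP-14 and MMP-7 were expressed in E. coli BL21 DE3 pLysS. Buffer 50 mM Tris/HCl pH 6.8, 10 mM CaCl2, 25 °C; 0.2–5 nM enzyme; 6 µM Mca-Pro-Leu-Gly-Leu-Dpa-Ala-Arg-NH2 read by fluorescence (ex 340, em 400 nm) for 30 min. Km: MMP-14 21, MMP-7 67 µM. Five inhibitor concentrations in triplicate; Ki by Horovitz–Levitski method.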

[2] = molecular target: T1, Matrilysin (Homo sapiens, UniProt P09237); experiment: Inhibition of Matrix metalloprotease-7 Matrilysin; method in brief: as §1
T1 sequence (P09237 whole entry): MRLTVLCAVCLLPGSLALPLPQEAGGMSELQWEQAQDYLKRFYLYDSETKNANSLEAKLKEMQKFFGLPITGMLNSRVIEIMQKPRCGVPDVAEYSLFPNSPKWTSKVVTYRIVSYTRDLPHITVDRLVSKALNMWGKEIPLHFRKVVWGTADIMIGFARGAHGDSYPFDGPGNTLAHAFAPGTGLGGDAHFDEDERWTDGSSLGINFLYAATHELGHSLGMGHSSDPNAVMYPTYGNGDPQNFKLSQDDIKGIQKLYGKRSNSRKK

[3] = molecular target: Neutrophil collagenase (Homo sapiens, UniProt P22894); experiment: Inhibition of matrix metalloprotease-8
Sequence of Neutrophil collagenase (P22894 whole entry): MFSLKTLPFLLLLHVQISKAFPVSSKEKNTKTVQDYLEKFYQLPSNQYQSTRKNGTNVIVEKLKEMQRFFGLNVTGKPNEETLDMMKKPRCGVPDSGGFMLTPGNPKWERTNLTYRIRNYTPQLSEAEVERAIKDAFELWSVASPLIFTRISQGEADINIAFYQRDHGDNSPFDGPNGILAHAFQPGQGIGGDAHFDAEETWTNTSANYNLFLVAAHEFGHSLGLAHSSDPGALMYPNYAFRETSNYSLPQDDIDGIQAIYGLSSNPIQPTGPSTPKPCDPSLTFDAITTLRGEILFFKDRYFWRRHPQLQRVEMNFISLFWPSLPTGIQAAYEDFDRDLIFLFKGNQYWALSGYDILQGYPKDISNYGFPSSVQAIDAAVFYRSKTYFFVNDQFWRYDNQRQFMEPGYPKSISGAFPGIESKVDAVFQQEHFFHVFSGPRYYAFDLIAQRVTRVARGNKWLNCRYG
Method in brief: (§2)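 Full-length human pro-MMP-2, -9 and -8 were expressed in NSO myeloma cells and activated with 4-aminophenylmercuric acetate just before use. Run at 25 °C in 50 mM Tris/HCl pH 6.8, 10 mM CaCl2, with 0.2–5 nM enzyme and 6 µM Mca-Pro-Leu-Gly-Leu-Dpa-Ala-Arg-NH2; fluorescence 340/400 nm, 30 min. Km: MMP-2 49, MMP-9 14, MMP-8 61 µM. Triplicate, five inhibitor levels; Ki by Horovitz–Levitski.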

[4] = molecular target: Matrix metalloproteinase-9 (Homo sapiens, UniProt P14780); experiment: Binding affinity against matrix metalloprotease-9 (gelatinase-B).; method in brief: as §2
Sequence of Matrix metalloproteinase-9 (P14780 whole entry): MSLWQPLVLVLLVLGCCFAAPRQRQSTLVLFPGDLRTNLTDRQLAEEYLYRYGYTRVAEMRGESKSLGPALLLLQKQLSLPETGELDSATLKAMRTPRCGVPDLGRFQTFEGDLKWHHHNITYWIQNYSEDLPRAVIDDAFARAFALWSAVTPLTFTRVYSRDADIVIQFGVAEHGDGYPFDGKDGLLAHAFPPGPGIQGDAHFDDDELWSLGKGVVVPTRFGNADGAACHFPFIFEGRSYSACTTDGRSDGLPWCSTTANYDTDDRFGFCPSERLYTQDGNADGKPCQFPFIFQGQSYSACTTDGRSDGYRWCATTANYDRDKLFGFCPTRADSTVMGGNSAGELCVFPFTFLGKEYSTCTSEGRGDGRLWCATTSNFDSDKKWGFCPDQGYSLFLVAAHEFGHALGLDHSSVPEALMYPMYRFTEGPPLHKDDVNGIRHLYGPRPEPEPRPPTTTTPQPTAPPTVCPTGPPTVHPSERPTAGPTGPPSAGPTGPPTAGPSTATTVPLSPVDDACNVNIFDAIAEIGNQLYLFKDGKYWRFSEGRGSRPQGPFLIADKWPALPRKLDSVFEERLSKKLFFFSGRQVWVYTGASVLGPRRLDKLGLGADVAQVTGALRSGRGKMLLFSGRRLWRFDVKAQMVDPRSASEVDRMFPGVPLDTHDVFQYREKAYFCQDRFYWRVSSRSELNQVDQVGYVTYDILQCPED

[5] = molecular target: 72 kDa type IV collagenase (Homo sapiens, UniProt P08253); experiment: Binding affinity against matrix metalloprotease-2 (gelatinase-A).; method in brief: as §2
Sequence of 72 kDa type IV collagenase (P08253 whole entry): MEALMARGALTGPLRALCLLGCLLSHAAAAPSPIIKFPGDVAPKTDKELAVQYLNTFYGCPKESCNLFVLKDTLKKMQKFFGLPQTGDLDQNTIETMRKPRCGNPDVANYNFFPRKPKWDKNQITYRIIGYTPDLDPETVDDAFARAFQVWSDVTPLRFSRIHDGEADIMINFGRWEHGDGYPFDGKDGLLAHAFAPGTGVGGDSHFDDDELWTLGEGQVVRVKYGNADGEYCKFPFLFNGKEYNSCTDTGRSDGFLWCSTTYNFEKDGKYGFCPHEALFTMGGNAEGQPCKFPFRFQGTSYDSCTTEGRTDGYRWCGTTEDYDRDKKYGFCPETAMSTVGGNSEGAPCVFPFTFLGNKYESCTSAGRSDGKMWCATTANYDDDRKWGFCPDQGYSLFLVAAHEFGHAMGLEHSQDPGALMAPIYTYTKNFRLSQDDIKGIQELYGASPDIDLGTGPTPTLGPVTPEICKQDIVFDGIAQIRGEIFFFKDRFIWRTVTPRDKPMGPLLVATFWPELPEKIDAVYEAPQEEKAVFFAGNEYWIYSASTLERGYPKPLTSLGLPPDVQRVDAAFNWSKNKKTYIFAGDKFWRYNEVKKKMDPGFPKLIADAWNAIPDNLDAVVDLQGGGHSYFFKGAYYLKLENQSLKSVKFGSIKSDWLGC

[6] = molecular target: T2, Interstitial collagenase (Homo sapiens, UniProt P03956); experiment: Inhibition of matrix metalloprotease-1
T2 sequence (P03956 whole entry): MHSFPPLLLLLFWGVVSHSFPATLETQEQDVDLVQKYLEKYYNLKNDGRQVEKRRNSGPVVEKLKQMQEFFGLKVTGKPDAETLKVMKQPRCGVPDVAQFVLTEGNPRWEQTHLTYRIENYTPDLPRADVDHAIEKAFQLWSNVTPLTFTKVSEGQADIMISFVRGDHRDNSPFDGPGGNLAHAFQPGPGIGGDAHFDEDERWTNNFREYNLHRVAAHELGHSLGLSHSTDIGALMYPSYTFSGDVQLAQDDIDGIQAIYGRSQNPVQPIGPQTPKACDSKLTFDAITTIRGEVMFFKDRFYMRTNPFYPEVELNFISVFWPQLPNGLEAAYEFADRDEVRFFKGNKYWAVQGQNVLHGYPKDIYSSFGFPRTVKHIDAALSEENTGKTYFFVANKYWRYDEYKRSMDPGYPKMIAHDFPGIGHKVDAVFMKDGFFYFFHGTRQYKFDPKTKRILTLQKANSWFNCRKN
Method in brief: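 Human full-length pro-MMP-1 was expressed in NSO myeloma cells and activated just before use with trypsin (10 µg/mL, 25 min, 25 °C), then BPTI (100 µg/mL). Assay: 50 mM Tris/HCl pH 6.8, 10 mM CaCl2, 25 °C, 0.2–5 nM enzyme, 6 µM Mca-Pro-Leu-Gly-Leu-Dpa-Ala-Arg-NH2, fluorescence 340/400 nm over 30 min. Km 100 µM. Triplicate inhibition at five concentrations (20–80% range) gave Ki by the Horovitz–Levitski method.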

[7] = molecular target: T3, Stromelysin-3 (Mus musculus, UniProt Q02853); experiment: Binding affinity against matrix metalloprotease-11.
T3 sequence (Q02853 whole entry): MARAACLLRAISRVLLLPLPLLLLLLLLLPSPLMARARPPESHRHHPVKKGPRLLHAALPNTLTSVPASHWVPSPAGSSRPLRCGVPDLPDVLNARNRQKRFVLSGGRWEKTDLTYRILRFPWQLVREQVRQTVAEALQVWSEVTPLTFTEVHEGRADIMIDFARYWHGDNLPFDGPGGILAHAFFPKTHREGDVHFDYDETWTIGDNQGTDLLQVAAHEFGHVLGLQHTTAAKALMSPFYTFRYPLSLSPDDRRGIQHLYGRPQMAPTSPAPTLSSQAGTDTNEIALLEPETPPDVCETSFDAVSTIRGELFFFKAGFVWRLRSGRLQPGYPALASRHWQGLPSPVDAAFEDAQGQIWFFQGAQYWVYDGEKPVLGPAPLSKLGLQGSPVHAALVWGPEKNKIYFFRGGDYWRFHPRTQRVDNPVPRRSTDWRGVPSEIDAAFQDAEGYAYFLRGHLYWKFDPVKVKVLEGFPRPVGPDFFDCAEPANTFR
Method in brief: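 Mouse MMP-11 catalytic domain from E. coli BL21 DE3 pLysS, assayed in stirred quartz cuvettes in 50 mM Tris/HCl pH 6.8, 10 mM CaCl2 at 25 °C. Substrate was Mca-Pro-Leu-Ala-Cys(OMeBn)-Trp-Ala-Arg-Dpa-NH2 (Km 0.2 µM), with fluorescence read-out. Percent inhibition was measured in triplicate at five concentrations (20–80% range), and Ki was derived by the Horovitz–Levitski method.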

Ki [1]: 60 nM
Ki [2]: 370 nM
Ki [3]: 5 nM
Ki [4]: 13 nM
Ki [5]: 19 nM
Ki [6]: 340 nM
Ki [7]: 4.2 nM
SMILES: NC(=O)C(Cc1c[nH]c2ccccc12)NC(=O)C(CCCc1ccccc1)CP(=O)(O)C(Cc1ccccc1)NC(=O)c1ccc2ccccc2n1 (configuration not stated)
